# Laboratory results from PMC4245150 (Organometallics, 2014).
# What was measured:
# PKCι-par6 = PKCι-par6 in vitro; cited from earlier work
# plasmid (pBR322) DNA = assay: electrophoresis mobility shift assay with plasmid DNA; type: binding; details: metal/DNAbp ratios 0.25-2.0, 37 °C, 20 h, pH 7.39
# Summary of the method: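 pBR322 DNA (20 μg/mL) in 5 mM Tris/HCl, 50 mM NaClO4, pH 7.39 incubated with test compound ([…] metal complex/DNAbp) for 20 h at 37 °C in the dark; free DNA and cisplatin-treated DNA as controls. Samples run on 1% agarose gel, 1.5 h at 80 V in Tris-acetate/EDTA, stained 30 min with GelRed.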
# DU145 = assay: XTT cell viability assay, DU145; type: cell-based, human
# Summary of the method: (§1)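 Cells kept in RPMI-1640 with 10% FBS, 1% NEAA and PenStrep at 37 °C, 5% CO2. Seeded at 5000 cells/well in phenol-red-free, antibiotic-free RPMI (10% FBS, 2 mM L-glutamine) and grown 24 h. Test compound was dissolved in 1% DMSO, diluted in water and added at 0.1–200 μM final for 24 or 72 h. XTT was added at 0.3 mg/mL for 4 h, and A450 read. IC50 is the concentration halving proliferation against untreated cells, from ≥2 independent experiments in triplicate.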
# UO31 = assay: XTT cell viability assay, UO31; type: cell-based, human
# Summary of the method: as §1
# HEK-293T = assay: XTT cell viability assay, HEK-293T; type: cell-based, human; details: HEK-293T (nontumorigenic)
# Summary of the method: as §1, with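 “HEK-293 cells kept” for “Cells kept”, “in DMEM” for “in RPMI-1640”, “antibiotic-free DMEM” for “antibiotic-free RPMI”, “and dosed” for “and added”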
# PC3 = assay: XTT cell viability assay, PC3; type: cell-based, human
# A498 = assay: XTT cell viability assay, A498; type: cell-based, human
# Caki-1 = assay: XTT cell viability assay, Caki-1; type: cell-based, human
# Summary of the method: as §1
# PI3 kinases = assay: HotSpot kinase assay, lipid PI3 kinases; type: biochemical; details: IC50 values only plotted in Figure 8
# CT-DNA = details: physiological pH / pH 7; cited from earlier work
# panel of 30 kinases = assay: HotSpot kinase assay, panel of 30 nonlipid kinases; type: biochemical; details: even at concentrations of 100 μM
Compound,IC50 (PKCι-par6) [µM],effect on electrophoretic mobility of plasmid forms (plasmid (pBR322) DNA),"IC50 (DU145; DU145, 24 h incubation) [µM]","IC50 (DU145; DU145, 72 h incubation) [µM]","IC50 (UO31; UO31, 24 h incubation) [µM]","IC50 (UO31; UO31, 72 h incubation) [µM]",IC50 (HEK-293T; 24 h incubation) [µM],IC50 (HEK-293T; 72 h incubation) [µM],"IC50 (PC3; PC3, 24 h incubation) [µM]","IC50 (PC3; PC3, 72 h incubation) [µM]","IC50 (A498; A498, 24 h incubation) [µM]","IC50 (A498; A498, 72 h incubation) [µM]","IC50 (Caki-1; Caki-1, 24 h incubation) [µM]","IC50 (Caki-1; Caki-1, 72 h incubation) [µM]",inhibition of PI3 kinase family (PI3 kinases),interaction with CT-DNA (CT-DNA),inhibition of enzymatic activity of 30 kinases (panel of 30 kinases)
O=C(O)CC([S-])C(=O)O.[Au+] (stereo not shown) [aurothiomalate],~1,–,–,–,–,–,–,–,–,–,–,–,–,–,–,–,–
OC[C@H]1O[C@H]([S-])[C@H](O)[C@@H](O)[C@@H]1O.[Au+] [aurothioglucose],~1,–,–,–,–,–,–,–,–,–,–,–,–,–,–,–,–
"O=C(O)C[P+]([Au-][Cl])(c1ccccc1)c1ccccc1 [compound 6, [HOC(O)CH2PPh2AuCl]]",–,does not affect the mobility of the faster-running supercoiled form,34.7 ± 1.8,31.3 ± 3.1,27.3 ± 2.7,5.2 ± 1.6,36.5 ± 3.3,9.7 ± 2.5,38.2 ± 2.2,30.2 ± 4.2,58 ± 11,43 ± 4.9,33.8 ± 2.1,23 ± 4.1,–,–,–
COc1ccc(C[C]2([Ti+2][C]3(Cc4ccc(OC)cc4)C=CC=C3)C=CC=C2)cc1.[Cl-].[Cl-] [Titanocene Y],–,–,> 200,55.2 ± 7.9,> 200,> 200,> 200,> 200,> 200,58.1 ± 11.2,> 200,> 29.6,> 200,29.4 ± 4.2,–,–,–
[Cl-].[Cl-].[Ti+4].c1cc[cH-]c1.c1cc[cH-]c1 [titanocene dichloride],–,–,> 200,> 200,> 200,> 200,> 200,> 200,> 200,> 200,> 200,> 200,> 200,> 200,inhibits exclusively protein kinases of the PI3 kinase family at nanomolar concentrations,does not interact with CT-DNA,did not inhibit the enzymatic activity to levels of 50% or below
N.N.[Cl][Pt][Cl] [cisplatin],–,decrease in mobility of the CCC form and an increase in mobility of the OC form,44.5 ± 0.33,12.1 ± 3.9,> 100,8.9 ± 2.7,64.4 ± 7.9,3.2 ± 0.13,92 ± 18,14 ± 2.3,74.7 ± 6,37.2 ± 4.6,68.8 ± 0.14,29 ± 4.1,–,–,–
